Results collected from several papers.
Lines come from different studies, so protocols differ.
Target: Phosphatidylinositol 5-phosphate 4-kinase type-2 gamma (PIP4K2C, Homo sapiens, UniProt Q8TBX8)
One construct used (Q8TBX8 1-421): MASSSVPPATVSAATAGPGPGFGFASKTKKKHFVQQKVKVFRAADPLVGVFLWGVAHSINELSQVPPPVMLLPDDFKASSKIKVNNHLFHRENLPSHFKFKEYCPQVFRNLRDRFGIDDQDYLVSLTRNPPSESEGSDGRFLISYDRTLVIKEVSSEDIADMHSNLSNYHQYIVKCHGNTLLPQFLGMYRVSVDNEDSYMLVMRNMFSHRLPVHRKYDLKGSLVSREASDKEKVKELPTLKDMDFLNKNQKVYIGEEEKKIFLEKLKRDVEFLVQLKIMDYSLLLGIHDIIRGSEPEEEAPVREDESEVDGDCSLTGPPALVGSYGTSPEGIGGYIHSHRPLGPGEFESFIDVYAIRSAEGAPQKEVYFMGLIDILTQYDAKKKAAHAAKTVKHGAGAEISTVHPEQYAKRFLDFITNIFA

O=C(N1CCS(=O)(=O)CC1)N1C[C@H](c2ccc(OC(F)(F)F)cc2)C[C@H](c2nc(C3CC3)no2)C1 — remaining binding (cell-free assay; competition with immobilised ligand; 1 µM): 96%
FC(F)(F)Oc1cccc(-c2cnc3ccc(-c4ccncc4)nn23)c1 — remaining binding (cell-free assay; competition with immobilised ligand; 5 µM): 32%
CN(c1nccc(-c2cnn3ncccc23)n1)C1CC1 — remaining binding (binding; 1 µM): 100%
C=CC(=O)N1CCC(C(=O)NCC(=O)N2CCN(c3nc(-c4cnc(N)nc4C(F)F)nc(N4CCOCC4)n3)CC2)CC1 — remaining binding (binding; competition with immobilised ligand; 1 µM): 95%
O=C(NCC1CCOCC1)c1n[nH]cc1NC(=O)c1c(F)cccc1F — remaining binding (binding; competition with immobilised ligand; 1 µM): 91%
Cc1cnc(Nc2ccc(C(=O)N3CCC(N4CCCC4)CC3)cc2)nc1-c1cc2ccccc2s1 — remaining binding (binding; competition with immobilised ligand; 1 µM): 5.6%
Cc1cc(-n2nc(Cc3cc(F)cc(C(F)(F)F)c3)nc2C)ccc1C(N)=O — remaining binding (cell-free assay; competition with immobilised ligand; 1 µM): 100%
N[C@H]1CCN(c2nccc(-c3cnn4ncccc34)n2)C1 — remaining binding (binding; 1 µM): 81%
Cc1cc(C)c(-n2ccn3nc(-c4cccnc4)cc23)cc1NC(=O)c1cc(C#N)cc(S(F)(F)(F)(F)F)c1 — remaining binding (cell-free assay; competition with immobilised ligand; 0.1 µM): 89.9%
Cc1cnn2ncc(-c3ccnc(N(C)C)n3)c2c1 — remaining binding (binding; 1 µM): 80%
O=C(c1ccc(Nc2ncc(Cl)c(-c3cc4ccccc4s3)n2)cc1)N1CCC(N2CCCC2)CC1 — remaining binding (binding; competition with immobilised ligand; 1 µM): 6.7%
c1cncc(-c2cccc(Nc3nccc(NC4CCCCC4)n3)c2)c1 — remaining binding (binding; competition with immobilised ligand; 10 µM): 21%
CN(C)c1nccc(-c2cnc3ncccn23)n1 — remaining binding (binding; 1 µM): 93%
Cn1cc(Cl)c2c(Oc3c(F)cc(Nc4cc(Cl)nc(N)n4)cc3F)ccnc21 — remaining binding (cell-free assay; competition with immobilised ligand; 0.1 µM): 96%
C[C@H]1CCN(c2nccc(-c3cnn4ncccc34)n2)C1 — remaining binding (binding; 1 µM): 42%
CNCc1ccccc1-c1csc([C@H](C)Nc2nc(C)nc3cc(OC)c(OC)cc23)c1 — remaining binding (cell-free assay; competition with immobilised ligand; 1 µM): 100%
O=C(c1ccc(Nc2nccc(-c3cc4ccccc4s3)n2)cc1)N1CCC(N2CCCC2)CC1 — remaining binding (binding; competition with immobilised ligand; 1 µM): 1.4%
CCS(=O)(=O)c1cc2cc(C[C@@](O)(CC(C)(C)c3ccc(F)cc3C(N)=O)C(F)(F)F)[nH]c2cn1 — remaining binding (cell-free assay; competition with immobilised ligand; 1 µM): 100%
COc1ccnn2ncc(-c3ccnc(N(C)C)n3)c12 — remaining binding (binding; 1 µM): 80%
COc1cnc(Nc2cccc(S(N)(=O)=O)c2)nc1N1CCN(c2ccccc2)CC1 — remaining binding (binding; competition with immobilised ligand; 1 µM): 95%
F[C@@H]1CCN(c2nccc(-c3cnn4ncccc34)n2)C1 — remaining binding (binding; 1 µM): 100%
C[C@@H](c1ccc(-n2cnc3c(N)ncnc32)cc1)N1CCc2nn(C)c(Cc3ccccc3)c2C1=O — remaining binding (binding; competition with immobilised ligand; 0.1 µM): 96%
